Assay outcomes as filed in PubChem.
pPAFAH FP inh: pPAFAH enzyme inhibitors, primary screen, biochemical, fluorescence polarization, human; inhibition, % at 3.39 µM; AID 463082, 2010; 330,000 tested, 1.5% active; recombinant pPAFAH, FP-rhodamine probe fluorescence polarization; Platelet-activating factor acetylhydrolase (Homo sapiens), Q13093;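 active means inhibition above the mean inhibition across the screen plus 3 SD, cut at about 25% in these data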;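 further: inhibitors block binding of the rhodamine activity-based probe so polarization drops; 0% = enzyme with DMSO and 100% = wells lacking pPAFAH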
PAFAH1B2 inh: PAFAH1B2 enzyme inhibitors, primary screen, biochemical, fluorescence polarization, human | Platelet-activating factor acetylhydrolase IB subunit alpha2 (Homo sapiens), P68402 | 340,000 tested, 1.2% active | recombinant PAFAH1B2, FP-rhodamine activity probe | inhibition, % at 3.39 µM;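 active means inhibition above the mean of all tested compounds plus 3 SD, cut at about 24% in these data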;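 further: 0% = enzyme with DMSO and 100% = wells lacking PAFAH1B2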
Target sequence (P68402 whole entry, looked up): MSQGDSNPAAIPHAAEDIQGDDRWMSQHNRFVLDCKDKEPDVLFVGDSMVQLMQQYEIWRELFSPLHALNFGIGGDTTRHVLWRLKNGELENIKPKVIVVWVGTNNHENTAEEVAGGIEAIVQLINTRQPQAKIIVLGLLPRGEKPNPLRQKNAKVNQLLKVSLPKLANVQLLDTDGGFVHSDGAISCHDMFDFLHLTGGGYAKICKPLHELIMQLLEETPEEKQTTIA
PAFAH1B3 FP inh: PAFAH1B3 enzyme inhibitors, primary screen, biochemical, fluorescence polarization, human | Platelet-activating factor acetylhydrolase IB subunit alpha1 (Homo sapiens), Q15102 | recombinant PAFAH1B3, FP-rhodamine probe | inhibition, % at 3.39 µM | 340,000 tested, 0.28% active;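 active means inhibition above the screen-wide average of all tested compounds plus 3 SD, cut at about 25% in these data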;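 further: 0% = enzyme with DMSO only and 100% = wells lacking PAFAH1B3 protein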
Target sequence (Q15102 whole entry, looked up): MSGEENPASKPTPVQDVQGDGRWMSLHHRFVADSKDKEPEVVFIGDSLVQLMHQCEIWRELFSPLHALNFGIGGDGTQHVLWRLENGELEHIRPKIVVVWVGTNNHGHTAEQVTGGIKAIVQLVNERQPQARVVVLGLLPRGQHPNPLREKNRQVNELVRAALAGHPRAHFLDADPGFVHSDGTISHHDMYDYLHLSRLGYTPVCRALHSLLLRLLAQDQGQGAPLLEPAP
PAFAH2 inh: PAFAH2 enzyme inhibitors, primary screen, biochemical, fluorescence polarization, human; recombinant PAFAH2, FP-rhodamine activity probe; inhibition, % at 3.39 µM; 340,000 tested, 0.99% active;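 active means inhibition above the mean over all tested compounds plus 3 SD, cut at about 30% in these data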;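 further: inhibitors block probe labeling of enzyme so polarization drops; 0% = enzyme with DMSO and 100% = wells lacking PAFAH2 protein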
HTRA1 inhibitor: HTRA1 serine protease inhibitors, primary screen, biochemical, fluorescence polarization, HTS. recombinant HTRA1, FP-rhodamine activity-based probe. inhibition, % at 5.96 µM. 340,000 tested, 0.5% active; in the data active means inhibition above about 36%;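 further: 0% = enzyme with DMSO and 100% = wells lacking enzyme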
mABHD4 FP: ABHD4 inhibitors, primary screen, biochemical, fluorescence polarization, mouse; (Lyso)-N-acylphosphatidylethanolamine lipase (Mus musculus), Q8VD66; purified mABHD4, FP-Rh probe fluorescence polarization; inhibition, % at 8.92 µM; 370,000 tested, 0.54% active; AID 720543, 2013;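 active means inhibition exceeding the mean over every tested compound plus 3 SD, cut at about 30% in these data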;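 further: 0% = plate median of compound wells and 100% = S159A mutant with DMSO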
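Doses – 8.92 µM, single dose · Material – wild-type mouse ABHD4 protein · Replication – single well per compound (singlicate) · Measure – percent inhibition of probe binding, normalized to plate controls · Schedule – 45 min compound pre-incubation plus 60 min probe step, 25 °C · Detection – fluorescence polarization with parallel and perpendicular emission, 525/598 nm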
* hit, by the source's call; · = not tested or not shown. The list is not random: actives were taken first. Their share in the collection is about 2.8%.

SMILES | pPAFAH FP inh | PAFAH1B2 inh | PAFAH1B3 FP inh | PAFAH2 inh | HTRA1 inhibitor | mABHD4 FP
Cc1nc2ccc(S(=O)(=O)NCC(=O)N(C)Cc3ccc(F)cc3)cc2s1 | · | · | · | · | · | 1
O=C(CCn1c(=O)[nH]c2ccccc2c1=O)N1CCN(c2cccc(C(F)(F)F)c2)CC1 | -2 | 31* | 1 | -25 | 12 | -7
Cc1c(NC(=O)C2CCCN(S(=O)(=O)c3ccc(C(C)(C)C)cc3)C2)c(=O)n(-c2ccccc2)n1C (configuration not stated) | · | · | · | · | · | -2
O=C1CCCCc2cc(O)c(O)cc21 | · | · | · | · | 12 | 10
Cc1ccc(NS(=O)(=O)c2ccc(CCC(=O)NC3CC3)cc2)cc1 | 20 | 11 | 10 | -4 | -1 | 6
O=S(=O)(NCCc1cccs1)c1ccc(Br)cc1 | -1 | 25* | 2 | 6 | -11 | -2
C=CCn1c(SCc2cccc(C(F)(F)F)c2)nnc1-c1ccc(OC)cc1 | · | · | · | · | · | 1
CCOc1ccc(NC(=O)c2ccc(CNc3c(N4CCCC4)c(=O)c3=O)cc2)cc1 | 5 | -1 | 2 | 1 | 2 | 3
Cc1cccc(Oc2cc(NC(=O)Cn3cnc([N+](=O)[O-])n3)cc([N+](=O)[O-])c2)c1 | 29* | 1 | -2 | -13 | -28 | -36
Cn1c(COc2ccc(Cl)cc2)nnc1SCc1ncc(-c2ccccc2)o1 | -4 | 36* | 12 | 14 | -13 | -3
Cc1ccccc1-c1cc2nc(-c3ccc([N+](=O)[O-])cc3)cc(=O)n2[nH]1 | 2 | 4 | 10 | 10 | -1 | 4
O=C(O)c1ccc(-c2ccc(/C=C3\NC(=O)N(Cc4ccc(Cl)cc4)C3=O)o2)cc1Cl | · | 8 | 22 | 30* | -7 | 18
O=S(=O)(Nc1ccc(-c2ccccc2)cc1)c1ccccc1 | · | 1 | -7 | -1 | -39 | -16
O=C(COC(=O)/C=C/c1ccccc1Cl)NCC1CCCO1 (configuration not stated) | 21 | 4 | 3 | 27 | 3 | 0
O=C(Oc1ccc2c(-c3ccccc3)cc(=O)oc2c1)C1CCCCC1 | 31* | -2 | 3 | -6 | -14 | -3
COc1ccccc1NC(=O)c1ccc(NC(=O)COC(=O)C2CCCO2)cc1 (configuration not stated) | · | 0 | -3 | -1 | -3 | ·
O=C(COC(=O)c1ccc(Br)o1)Nc1ncc([N+](=O)[O-])s1 | 27* | 6 | 17 | 25 | 17 | 23
COc1ccc(C/C(=N\OC(C)=O)c2ccc(OC)cc2)cc1 | 2 | 30* | 1 | 2 | 3 | ·
COC(=O)c1cccc(Cn2ccc3ccc(-c4ccc5ccn(C(=O)C6CCC6)c5c4)cc32)c1 | · | · | · | · | · | -3
N#Cc1ccccc1N1CCN(C(=O)C2CCN(c3ncnc4c3sc3cccc(F)c34)CC2)CC1 | · | · | · | · | · | -11
Cc1[nH]c2ccc(C(=O)OC(C)C(=O)NCc3ccccc3)cc2c1C (configuration not stated) | 9 | 6 | 6 | 0 | -8 | -1
COC(=O)[C@]1(C)N[C@H](c2ccc(-c3ccc(Cl)c(Cl)c3)c(OC)c2)[C@@H]2C(=O)N(C)C(=O)[C@@H]21 | 30* | 1 | 1 | 0 | -17 | -13
Cc1ccc(CN[C@@H]2CC[C@@]34CCCN3C(=O)CCC[C@H]4C2)o1 | · | · | · | · | · | 5
C=CCN1C(C(=O)OC)CN(Cc2cn(Cc3ccc(OC)cc3)nn2)CCS1(=O)=O (configuration not stated) | · | · | · | · | · | 1
O=C(COC(=O)CSc1ccc([N+](=O)[O-])cc1)NCCCc1ccccc1 | 20 | 30* | 2 | 0 | -6 | -4
CCCCC(CC)CNC(=O)CN(C)S(=O)(=O)c1cccc2nsnc12 (configuration not stated) | 3 | 25* | 9 | 6 | 1 | -5
O=C(OCC#CCSc1nnc(-c2cccc3ccccc23)o1)c1ccc(F)c(F)c1 | · | · | · | · | · | -13
